Data published in the M2OR odorant receptor database.

Legend:
Conditions in all cases: stereoisomer not certain
UniProt A2ATE5 = target: T1, UniProt A2ATE5
T1 sequence (whole entry): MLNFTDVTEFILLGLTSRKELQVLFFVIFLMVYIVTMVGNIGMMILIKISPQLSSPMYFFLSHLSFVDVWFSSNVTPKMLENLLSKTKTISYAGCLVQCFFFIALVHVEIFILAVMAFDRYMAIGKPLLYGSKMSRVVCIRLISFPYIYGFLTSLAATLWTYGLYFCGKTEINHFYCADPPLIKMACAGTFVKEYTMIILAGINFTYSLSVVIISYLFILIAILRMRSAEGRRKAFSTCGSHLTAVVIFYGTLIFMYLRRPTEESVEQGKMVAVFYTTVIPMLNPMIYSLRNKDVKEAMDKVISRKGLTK
Summary of the method: (§1)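 Each entry records the cell line, G-protein, co-transfected protein and tags used. Methods varied with the source, often transient luciferase assays in mammalian cell lines. A receptor–molecule pair is called responsive (active) if the original authors judged its signal statistically different from baseline and non-responsive (inactive) otherwise.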

UniProt A2AVB0 = target: T2, UniProt A2AVB0
T2 sequence (whole entry): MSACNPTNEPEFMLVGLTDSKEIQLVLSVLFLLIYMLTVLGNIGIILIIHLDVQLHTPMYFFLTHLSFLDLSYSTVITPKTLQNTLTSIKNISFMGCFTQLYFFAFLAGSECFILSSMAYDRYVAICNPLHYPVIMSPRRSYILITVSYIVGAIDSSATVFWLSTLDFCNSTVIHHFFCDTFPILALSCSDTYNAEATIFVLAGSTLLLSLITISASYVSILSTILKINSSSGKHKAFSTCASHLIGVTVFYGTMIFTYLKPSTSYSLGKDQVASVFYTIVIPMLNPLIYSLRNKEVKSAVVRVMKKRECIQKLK
Summary of the method: as §1

UniProt A2AVB5 = target: T3, UniProt A2AVB5
T3 sequence (whole entry): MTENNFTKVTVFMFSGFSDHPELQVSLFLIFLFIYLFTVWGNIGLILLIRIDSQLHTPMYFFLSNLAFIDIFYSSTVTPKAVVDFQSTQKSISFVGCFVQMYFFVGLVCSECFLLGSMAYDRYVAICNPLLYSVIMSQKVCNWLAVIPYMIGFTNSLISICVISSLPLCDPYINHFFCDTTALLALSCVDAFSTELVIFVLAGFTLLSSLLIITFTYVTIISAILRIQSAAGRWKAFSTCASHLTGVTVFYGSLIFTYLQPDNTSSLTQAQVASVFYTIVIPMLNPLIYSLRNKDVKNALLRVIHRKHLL
Summary of the method: as §1

UniProt B2RVX8 = target: T4, UniProt B2RVX8
T4 sequence (whole entry): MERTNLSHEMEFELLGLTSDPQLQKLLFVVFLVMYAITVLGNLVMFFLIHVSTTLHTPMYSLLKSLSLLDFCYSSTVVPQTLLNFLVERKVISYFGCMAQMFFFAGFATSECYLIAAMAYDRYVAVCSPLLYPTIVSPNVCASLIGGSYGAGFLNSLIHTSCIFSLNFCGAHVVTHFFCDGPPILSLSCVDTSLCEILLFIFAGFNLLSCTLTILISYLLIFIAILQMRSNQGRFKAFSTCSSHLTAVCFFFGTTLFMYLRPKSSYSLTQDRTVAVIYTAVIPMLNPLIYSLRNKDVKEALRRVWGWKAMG
Summary of the method: as §1

UniProt E9PVX1 = target: T5, UniProt E9PVX1
T5 sequence (whole entry): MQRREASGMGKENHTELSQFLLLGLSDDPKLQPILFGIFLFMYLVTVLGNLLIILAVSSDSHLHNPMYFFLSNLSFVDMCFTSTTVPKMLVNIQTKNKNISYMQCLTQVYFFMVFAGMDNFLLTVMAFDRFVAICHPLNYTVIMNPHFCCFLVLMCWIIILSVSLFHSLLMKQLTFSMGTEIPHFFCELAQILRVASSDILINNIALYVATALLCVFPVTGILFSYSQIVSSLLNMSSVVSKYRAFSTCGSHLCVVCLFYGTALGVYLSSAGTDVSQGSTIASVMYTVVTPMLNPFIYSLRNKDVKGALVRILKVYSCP
Summary of the method: as §1

UniProt E9PX47 = target: T6, UniProt E9PX47
T6 sequence (whole entry): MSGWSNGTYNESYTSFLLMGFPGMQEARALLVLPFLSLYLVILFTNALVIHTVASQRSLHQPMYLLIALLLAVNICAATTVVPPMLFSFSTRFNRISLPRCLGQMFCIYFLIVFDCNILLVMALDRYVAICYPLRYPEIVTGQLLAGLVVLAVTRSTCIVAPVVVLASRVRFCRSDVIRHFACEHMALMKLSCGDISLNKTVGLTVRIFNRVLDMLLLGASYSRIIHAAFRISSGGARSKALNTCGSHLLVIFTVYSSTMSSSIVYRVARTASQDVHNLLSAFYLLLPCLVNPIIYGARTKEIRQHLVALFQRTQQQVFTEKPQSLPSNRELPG
Summary of the method: as §1

UniProt E9PXN3 = target: T7, UniProt E9PXN3
T7 sequence (whole entry): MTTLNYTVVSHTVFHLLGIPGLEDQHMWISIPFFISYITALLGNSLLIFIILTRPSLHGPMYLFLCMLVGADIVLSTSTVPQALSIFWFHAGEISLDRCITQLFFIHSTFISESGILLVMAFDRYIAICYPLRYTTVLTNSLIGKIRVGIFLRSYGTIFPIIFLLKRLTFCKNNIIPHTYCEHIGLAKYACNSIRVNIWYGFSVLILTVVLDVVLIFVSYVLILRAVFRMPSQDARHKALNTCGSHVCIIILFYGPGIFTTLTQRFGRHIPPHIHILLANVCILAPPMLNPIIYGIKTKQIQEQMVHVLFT
Summary of the method: as §1

UniProt E9PZ66 = target: T8, UniProt E9PZ66
T8 sequence (whole entry): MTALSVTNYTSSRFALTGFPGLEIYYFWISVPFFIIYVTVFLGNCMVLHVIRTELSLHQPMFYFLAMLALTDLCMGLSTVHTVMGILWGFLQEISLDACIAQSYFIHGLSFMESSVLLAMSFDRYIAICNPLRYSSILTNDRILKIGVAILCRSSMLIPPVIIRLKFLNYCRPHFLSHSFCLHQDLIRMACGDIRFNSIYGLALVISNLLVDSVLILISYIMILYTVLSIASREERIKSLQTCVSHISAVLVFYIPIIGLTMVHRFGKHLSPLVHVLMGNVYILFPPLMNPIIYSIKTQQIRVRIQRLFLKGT
Summary of the method: as §1

UniProt E9Q4X7 = target: T9, UniProt E9Q4X7
T9 sequence (whole entry): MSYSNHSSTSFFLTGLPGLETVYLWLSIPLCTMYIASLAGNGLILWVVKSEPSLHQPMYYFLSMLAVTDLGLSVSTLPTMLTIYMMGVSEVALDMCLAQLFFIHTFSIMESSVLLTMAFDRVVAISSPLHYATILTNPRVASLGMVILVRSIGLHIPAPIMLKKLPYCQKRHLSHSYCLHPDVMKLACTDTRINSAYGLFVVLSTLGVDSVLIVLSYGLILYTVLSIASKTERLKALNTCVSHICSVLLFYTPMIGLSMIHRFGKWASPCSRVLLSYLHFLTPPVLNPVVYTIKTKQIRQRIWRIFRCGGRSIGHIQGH
Summary of the method: as §1

UniProt E9Q546 = target: T10, UniProt E9Q546
T10 sequence (whole entry): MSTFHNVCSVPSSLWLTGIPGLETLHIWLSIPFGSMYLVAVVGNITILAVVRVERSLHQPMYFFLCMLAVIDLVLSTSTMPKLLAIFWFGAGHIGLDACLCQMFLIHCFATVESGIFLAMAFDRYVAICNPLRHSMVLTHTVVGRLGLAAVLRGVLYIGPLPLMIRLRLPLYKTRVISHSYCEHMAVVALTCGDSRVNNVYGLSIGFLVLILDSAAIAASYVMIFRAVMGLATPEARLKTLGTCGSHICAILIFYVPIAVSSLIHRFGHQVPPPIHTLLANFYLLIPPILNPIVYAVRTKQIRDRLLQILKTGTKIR
Summary of the method: as §1

UniProt E9Q6Z7 = target: T11, UniProt E9Q6Z7
T11 sequence (whole entry): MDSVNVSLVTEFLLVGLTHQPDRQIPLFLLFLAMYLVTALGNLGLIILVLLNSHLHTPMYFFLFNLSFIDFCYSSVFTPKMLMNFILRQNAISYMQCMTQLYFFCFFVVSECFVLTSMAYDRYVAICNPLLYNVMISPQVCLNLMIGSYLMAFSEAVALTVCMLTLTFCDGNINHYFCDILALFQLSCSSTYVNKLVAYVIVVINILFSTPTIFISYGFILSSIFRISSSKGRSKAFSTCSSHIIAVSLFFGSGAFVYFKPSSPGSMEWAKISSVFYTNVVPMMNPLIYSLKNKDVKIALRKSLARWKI
Summary of the method: as §1

UniProt K7N609 = target: T12, UniProt K7N609
T12 sequence (whole entry): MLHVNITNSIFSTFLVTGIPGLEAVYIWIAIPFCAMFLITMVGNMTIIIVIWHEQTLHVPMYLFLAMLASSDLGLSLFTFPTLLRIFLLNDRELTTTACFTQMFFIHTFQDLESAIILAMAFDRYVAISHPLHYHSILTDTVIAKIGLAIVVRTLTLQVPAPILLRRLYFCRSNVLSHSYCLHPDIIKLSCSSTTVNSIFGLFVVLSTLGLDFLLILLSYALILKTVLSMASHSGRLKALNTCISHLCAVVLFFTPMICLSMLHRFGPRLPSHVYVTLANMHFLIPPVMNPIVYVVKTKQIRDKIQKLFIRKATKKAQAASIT
Summary of the method: as §1

Measured: odorant receptor agonist call

CCCCC(=O)O
active: UniProt E9PZ66
inactive: all other assays above

O=C(c1ccccc1)c1ccccc1
not listed: UniProt E9PX47 | UniProt E9PXN3
inactive: all other assays above

CCCCCCOC(C)=O
not listed: UniProt E9PX47 | UniProt E9PXN3
inactive: all other assays above

CCCCOC=O
not listed: UniProt E9PX47 | UniProt E9PXN3
inactive: all other assays above

CC(=O)OCC=C(C)C
not listed: UniProt E9PX47 | UniProt E9PXN3
inactive: all other assays above

CCOC(=O)C(C)C
not listed: UniProt E9PX47 | UniProt E9PXN3
inactive: all other assays above

COc1cc(C(=O)O)ccc1O
active: UniProt E9Q4X7 | UniProt K7N609
not listed: UniProt E9PX47 | UniProt E9PXN3
inactive: all other assays above

CCCCCCC(C)=O
not listed: UniProt E9PX47 | UniProt E9PXN3
inactive: all other assays above

CCCCCCCCCO
inactive: all assays above

C=C(C)C1CCC(C)C(=O)C1 (stereo not given)
not listed: UniProt E9PX47 | UniProt E9PXN3
inactive: all other assays above

CCC(=O)O
not listed: UniProt E9PX47 | UniProt E9PXN3
inactive: all other assays above

CCCCCCCCC(=O)O
not listed: UniProt E9PXN3
inactive: all other assays above

CCCCCCCCCCO
not listed: UniProt E9PX47 | UniProt E9PXN3
inactive: all other assays above
